Calls of active or inactive are those of the source. The rule behind the calls is not given here.
Assays:
[1] = target: T1, Proteasome Macropain subunit MB1 (Homo sapiens, UniProt P28074); assay: Inhibition of human 20S proteasome chymotrypsin-like activity using Suc-Leu-Leu-Val-Tyr-AMC as substrate pretreated for 15 mins followed by substrate addition by fluorescence assay
T1 sequence (P28074 whole entry): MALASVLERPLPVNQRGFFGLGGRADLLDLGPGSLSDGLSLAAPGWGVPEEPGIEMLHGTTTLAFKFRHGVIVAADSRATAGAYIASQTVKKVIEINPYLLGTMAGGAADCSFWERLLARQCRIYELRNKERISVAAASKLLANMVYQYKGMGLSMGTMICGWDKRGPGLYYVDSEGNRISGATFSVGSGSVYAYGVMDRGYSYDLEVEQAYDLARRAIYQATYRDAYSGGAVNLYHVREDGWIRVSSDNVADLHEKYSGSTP

RPMI-8226 = assay: Antiproliferative activity against human RPMI8226 cells after 72 hrs by MTS assay; format: functional, cell-based; conditions: RPMI-8226, 72 h
MM1.S = assay: Antiproliferative activity against human MM1S cells after 72 hrs by MTS assay; format: functional, cell-based
MV4-11 = assay: Antiproliferative activity against human MV4-11 cells after 72 hrs by MTS assay; format: functional, cell-based; conditions: MV4-11, 72 h
[2] = Metabolic stability in mouse liver microsomes assessed as parent compound remaining at 100 uM after 5 mins by LC-MS/MS analysis; format: ADME, Microsome; conditions: read-out: Stability
Mus musculus [3] = assay: In vivo inhibition of 20S proteasome chymotrypsin-like activity in Balb/c mouse blood at 100 mg/kg, po measured at 2 to 24 hrs post dose using LLVY-AMC as substrate by fluorescence assay; format: functional, organism-based
In short: (§1)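 BALB/c mice dosed orally in 0.5% CMC-Na vehicle. Blood was sampled at 2 and 24 h after dosing for proteasome chymotrypsin-like activity.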

Mus musculus [4] = assay: In vivo inhibition of 20S proteasome chymotrypsin-like activity in Balb/c mouse blood at 30 mg/kg, po measured at 2 to 24 hrs post dose using LLVY-AMC as substrate by fluorescence assay; format: functional, organism-based; in short: as §1
[5] = Clearance in ICR mouse at 5 mg/kg, iv by LC-MS/MS analysis; format: ADME, organism-based; conditions: in vivo
[6] = Volume of distribution at steady state in ICR mouse at 5 mg/kg, iv by LC-MS/MS analysis; format: ADME, organism-based; conditions: in vivo, read-out: Vdss
[7] = Half life in ICR mouse at 5 mg/kg, iv by LC-MS/MS analysis; format: ADME, organism-based; conditions: in vivo
[8] = AUC (0 to t) in ICR mouse at 5 mg/kg, iv after 1 hr by LC-MS/MS analysis; format: ADME, organism-based; set-up: time < 1 hr, dose 5 mg/kg, route intravenous; conditions: in vivo
[9] = Cmax in ICR mouse at 25 mg/kg, po via gavage by LC-MS/MS analysis; format: ADME, organism-based; set-up: dose 25 mg/kg, route oral; conditions: in vivo
[10] = Tmax in ICR mouse at 25 mg/kg, po via gavage by LC-MS/MS analysis; format: ADME, organism-based; conditions: in vivo
[11] = AUC (0 to t) in ICR mouse at 25 mg/kg, po via gavage after 1 hr by LC-MS/MS analysis; format: ADME, organism-based; set-up: time < 1 hr, dose 25 mg/kg, route oral; conditions: in vivo
[12] = Oral bioavailability in ICR mouse at 25 mg/kg via gavage by LC-MS/MS analysis; format: ADME, organism-based; conditions: in vivo
[13] = Apparent permeability from apical to basolateral side in human Caco2 cells measured at 90 mins time interval by LC-MS/MS analysis; conditions: Caco-2
[14] = Apparent permeability from basolateral to apical side in human Caco2 cells measured at 90 mins time interval by LC-MS/MS analysis; conditions: Caco-2
[15] = Efflux ratio of apparent permeability in human Caco2 cells measured at 90 mins time interval by LC-MS/MS analysis; conditions: Caco-2
[16] = Metabolic stability in mouse liver microsomes assessed as parent compound remaining at 100 uM after 30 mins by LC-MS/MS analysis; format: ADME, Microsome; conditions: read-out: Stability
In short: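 After the microsomal incubation, the clear supernatant was analysed by ESI LC-MS. The read-out was the relative peak area of each parent compound.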

Row | Structure (SMILES) | IC50 [1] [nM] | IC50 (RPMI-8226) [nM] | IC50 (MM1.S) [nM] | IC50 (MV4-11) [nM] | also measured
1 | COC[C@@H]1NC(=O)c2ccccc2OCCOCCOC[C@@H](C(=O)N[C@@H](Cc2ccccc2)C(=O)[C@@]2(C)CO2)NC1=O | 116 | 55 | 12 | 33 | 
2 | COC[C@@H]1NC(=O)[C@@H]2CCCN2C(=O)CCCCCOC[C@@H](C(=O)N[C@@H](Cc2ccccc2)C(=O)[C@@]2(C)CO2)NC1=O | 352 | 350 | 172 | 421 | 
3 | COCCc1ccc(OCC(O)CNC(C)C)cc1 (centres undefined) [METOPROLOL] |  |  |  |  | Papp A→B at 1.5 h [13]: 35.2 ×10⁻⁶ cm/s; Papp B→A at 1.5 h [14]: 25.9 ×10⁻⁶ cm/s; efflux ratio at 1.5 h [15]: 0.74
4 | COC[C@@H]1NC(=O)c2ccccc2OCCOCCOCCOC[C@@H](C(=O)N[C@@H](Cc2ccccc2)C(=O)[C@@]2(C)CO2)NC1=O | 370 | 82 | 43 | 130 | 
5 | COC[C@@H]1NC(=O)c2sc(C)nc2OCCCCCCOC[C@@H](C(=O)N[C@@H](Cc2ccccc2)C(=O)[C@@]2(C)CO2)NC1=O | 392 | > 100 | 65 | 36 | 
6 | COC[C@@H]1NC(=O)c2cccc(c2)OCCCCCCCCOC[C@@H](C(=O)N[C@@H](Cc2ccccc2)C(=O)[C@@]2(C)CO2)NC1=O | 51 | 32 | 11 |  | 
7 | CC[C@H]1OC(=O)[C@H](C)[C@@H](O[C@H]2C[C@@](C)(OC)[C@@H](O)[C@H](C)O2)[C@H](C)[C@@H](O[C@@H]2O[C@H](C)C[C@H](N(C)C)[C@H]2O)[C@](C)(O)C[C@@H](C)C(=O)[C@H](C)[C@@H](O)[C@]1(C)O [ERYTHROMYCIN] |  |  |  |  | Papp A→B at 1.5 h [13]: < 0.19 ×10⁻⁶ cm/s; Papp B→A at 1.5 h [14]: 15.1 ×10⁻⁶ cm/s; efflux ratio at 1.5 h [15]: > 79.5
8 | COC[C@@H]1NC(=O)c2nccn2CCCCCCCOC[C@@H](C(=O)N[C@@H](Cc2ccccc2)C(=O)[C@@]2(C)CO2)NC1=O | 37 | 5 | 2 | 5 | 
9 | COC[C@@H]1NC(=O)c2cccn2CCCCCCOC[C@@H](C(=O)N[C@@H](Cc2ccccc2)C(=O)[C@@]2(C)CO2)NC1=O | 14 | 13 | 4 | 11 | remaining at 5 min, 100 µM [2]: < 5%
10 | COC[C@@H]1NC(=O)c2ccccc2OCCCCCCC[C@@H](C(=O)N[C@@H](Cc2ccccc2)C(=O)[C@@]2(C)CO2)NC1=O | 14 | 73 | 32 | 66 | 
11 | COC[C@@H]1NC(=O)c2ccccc2OCCCCCCCCCOC[C@@H](C(=O)N[C@@H](Cc2ccccc2)C(=O)[C@@]2(C)CO2)NC1=O | 460 |  |  |  | 
12 | COC[C@H](NC(=O)c1cnc(C)s1)C(=O)N[C@@H](COC)C(=O)N[C@@H](Cc1ccccc1)C(=O)[C@@]1(C)CO1 [OPROZOMIB] |  | 19 | 9 | 28 | remaining at 0.5 h, 100 µM [16]: 60%; inhibition (Mus musculus [4]): Active; clearance [5]: 164 mL/min/kg; Vd [6]: 0.51 L/kg; half-life [7]: 2.4 min; AUC(0-t) at 1 h [8]: 506 ng·h/mL; Cmax [9]: 261 ng/mL; Tmax [10]: 13.2 min; AUC(0-t) at 1 h [11]: 142 ng·h/mL; bioavailability [12]: 5.61%
13 | COC[C@@H]1NC(=O)c2ccnn2CCCCCCOC[C@@H](C(=O)N[C@@H](Cc2ccccc2)C(=O)[C@@]2(C)CO2)NC1=O | 16 | 2 | 3 | 2 | remaining at 0.5 h, 100 µM [16]: 75%; inhibition (Mus musculus [4]): Active; clearance [5]: 107 mL/min/kg; Vd [6]: 0.48 L/kg; half-life [7]: 6 min; AUC(0-t) at 1 h [8]: 784 ng·h/mL; Cmax [9]: 325 ng/mL; Tmax [10]: 4.8 min; AUC(0-t) at 1 h [11]: 141 ng·h/mL; bioavailability [12]: 3.72%
14 | COC[C@@H]1NC(=O)c2cnn(C)c2CCCCCCOC[C@@H](C(=O)N[C@@H](Cc2ccccc2)C(=O)[C@@]2(C)CO2)NC1=O | 20 | 3 | 2 | 3 | remaining at 0.5 h, 100 µM [16]: 48%
15 | COC[C@@H]1NC(=O)c2ccccc2OCCCCCCCC[C@@H](C(=O)N[C@@H](Cc2ccccc2)C(=O)[C@@]2(C)CO2)NC1=O | 35 | 120 | 137 | 72 | 
16 | COC[C@@H]1NC(=O)c2ccnn2CCCCCCCOC[C@@H](C(=O)N[C@@H](Cc2ccccc2)C(=O)[C@@]2(C)CO2)NC1=O | 25 | 5 | 2 | 5 | 
17 | COC[C@@H]1NC(=O)c2cnn(C)c2OCCCCCCOC[C@@H](C(=O)N[C@@H](Cc2ccccc2)C(=O)[C@@]2(C)CO2)NC1=O | 32 | 20 | 6 | 4 | remaining at 0.5 h, 100 µM [16]: 63%

Further lines, with some results ahead:

Row | IC50 [1] [nM] | IC50 (RPMI-8226) [nM] | IC50 (MM1.S) [nM] | IC50 (MV4-11) [nM] | Structure (SMILES) | also measured
18 | 54 | > 100 | 58 | 36 | COC[C@@H]1NC(=O)c2ccccc2OCCCCCCOC[C@@H](C(=O)N[C@@H](Cc2ccccc2)C(=O)[C@@]2(C)CO2)NC1=O | remaining at 5 min, 100 µM [2]: < 5%; inhibition (Mus musculus [3]): Active; inhibition (Mus musculus [4]): inactive; clearance [5]: 67.2 mL/min/kg; Vd [6]: 0.62 L/kg; half-life [7]: 9.6 min; AUC(0-t) at 1 h [8]: 1240 ng·h/mL; Cmax [9]: 519 ng/mL; Tmax [10]: 4.8 min; AUC(0-t) at 1 h [11]: 133 ng·h/mL; bioavailability [12]: 2.15%
19 | 257 | 128 | 63 | 131 | COC[C@@H]1NC(=O)c2sccc2OCCCCCCOC[C@@H](C(=O)N[C@@H](Cc2ccccc2)C(=O)[C@@]2(C)CO2)NC1=O | 
20 | 100 | > 100 | 43 | 26 | COC[C@@H]1NC(=O)c2ccc(Cl)cc2OCCCCCCOC[C@@H](C(=O)N[C@@H](Cc2ccccc2)C(=O)[C@@]2(C)CO2)NC1=O | 
21 | 162 | > 100 | 53 |  | COC[C@@H]1NC(=O)c2ccc(C)cc2OCCCCCCOC[C@@H](C(=O)N[C@@H](Cc2ccccc2)C(=O)[C@@]2(C)CO2)NC1=O | 
22 | 21 | 74 | 29 | 13 | COC[C@@H]1NC(=O)c2ccccc2OCCCCCOC[C@@H](C(=O)N[C@@H](Cc2ccccc2)C(=O)[C@@]2(C)CO2)NC1=O | 
23 | 436 |  |  |  | COC[C@@H]1NC(=O)c2cc(Cl)ccc2OCCCCCCOC[C@@H](C(=O)N[C@@H](Cc2ccccc2)C(=O)[C@@]2(C)CO2)NC1=O | remaining at 5 min, 100 µM [2]: < 5%
24 | 4 | 5 | 3 | 6 | COC[C@@H]1NC(=O)c2cccc(OC)c2OCCCCCCOC[C@@H](C(=O)N[C@@H](Cc2ccccc2)C(=O)[C@@]2(C)CO2)NC1=O | remaining at 5 min, 100 µM [2]: < 5%
25 | 25 | 10 | 3 | 9 | COC[C@@H]1NC(=O)c2cccc(F)c2OCCCCCCOC[C@@H](C(=O)N[C@@H](Cc2ccccc2)C(=O)[C@@]2(C)CO2)NC1=O | 
26 | 36 | > 100 | 65 | 49 | COC[C@@H]1NC(=O)c2ccccc2OCCCCOC[C@@H](C(=O)N[C@@H](Cc2ccccc2)C(=O)[C@@]2(C)CO2)NC1=O | 
27 | 346 |  |  |  | COC[C@@H]1NC(=O)c2ccccc2OCCCCCCCCOC[C@@H](C(=O)N[C@@H](Cc2ccccc2)C(=O)[C@@]2(C)CO2)NC1=O | 
28 | 63 | > 100 | 78 | 39 | COC[C@@H]1NC(=O)c2ccccc2OCCCCCCCOC[C@@H](C(=O)N[C@@H](Cc2ccccc2)C(=O)[C@@]2(C)CO2)NC1=O | 
29 | 248 | > 100 | 37 |  | COC[C@@H]1NC(=O)c2ncccc2OCCCCCCOC[C@@H](C(=O)N[C@@H](Cc2ccccc2)C(=O)[C@@]2(C)CO2)NC1=O | 
30 | 253 | > 100 | 43 |  | COC[C@@H]1NC(=O)c2ccc(OC)cc2OCCCCCCOC[C@@H](C(=O)N[C@@H](Cc2ccccc2)C(=O)[C@@]2(C)CO2)NC1=O | 
31 | 232 |  |  |  | COC[C@@H]1NC(=O)c2cccnc2OCCCCCCOC[C@@H](C(=O)N[C@@H](Cc2ccccc2)C(=O)[C@@]2(C)CO2)NC1=O | 
32 | 205 | > 100 | 69 |  | COC[C@@H]1NC(=O)c2ccc(F)cc2OCCCCCCOC[C@@H](C(=O)N[C@@H](Cc2ccccc2)C(=O)[C@@]2(C)CO2)NC1=O | 
